The source made the active and inactive calls. The rule behind the calls is not given here.
Assays:
MCF7 = assay: Antitumor activity in human MCF7 cells xenografted in SCID mouse assessed as reduction in tumor growth at 50 to 100 mg/kg, ip administered once daily for 5 consecutive days with 2 days off scheduled for 3 cycles measured upto 60 days; type: functional, organism-based; settings: dose 50-100 mg/kg, time <= 60.0 day
HH = assay: Antiproliferative activity against human HH cells assessed as inhibition of cell viability measured for 6 to 7 days by cell titer glo assay; type: functional, cell-based
Outline: (§1)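 Cells seeded in recommended growth medium, incubated overnight at 37°C in 5% CO2, then exposed to serial dilutions of inhibitor for 6–7 d. A parallel plate was read with CellTiter-Glo at compound addition as a T=0 value. The luminescent viability readout had no-cell background subtracted and was expressed as % of DMSO control.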

DG-75 = assay: Antiproliferative activity against human DG-75 cells assessed as inhibition of cell viability measured for 6 to 7 days by cell titer glo assay; type: functional, cell-based
Outline: (§2)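 Tumor lines plated in recommended growth media, overnight at 37°C, 5% CO2, then given serial dilutions; a T=0 plate read with CellTiter-Glo at dosing. After 6–7 d of exposure, viability read by CellTiter-Glo luminescence. No-cell wells subtracted, data expressed as % of DMSO control.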

K562 = assay: Antiproliferative activity against human K562 cells assessed as inhibition of cell viability measured for 6 to 7 days by cell titer glo assay; type: functional, cell-based; outline: as §1
[1] = Toxicity in SCID nude mouse xenografted with human COLO 205 cells assessed as body weight loss at 25 to 100 mg/kg, ip administered once daily for 5 consecutive days with 2 days off scheduled for 2 cycles measured upto 60 days relative to control; type: organism-based; settings: in vivo, 1440 h, dose 25-100 mg/kg, time < 60 day
[2] = Toxicity in SCID nude mouse xenografted with human NCI-H460 cells assessed as drug tolerance at 25 to 100 mg/kg, ip administered once daily for 5 consecutive days with 2 days off scheduled for 3 cycles measured upto 60 days; type: organism-based; settings: in vivo, 1440 h, dose 25-100 mg/kg, time < 60 day
HT-29 = assay: Antiproliferative activity against human HT-29 cells assessed as inhibition of cell viability measured for 6 to 7 days by cell titer glo assay; type: functional, cell-based; outline: as §1
[3] = Antiproliferative activity against HUVEC cells assessed as reduction in cell viability measured after 6 days by cell titer glo assay; type: toxicity, cell-based; settings: human
Outline: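 HUVECs (primary) in EGM-2 with 2% FBS and supplements, assayed in cycling and nonproliferating states. Cycling: 500 cells/well seeded 1 d before dosing. Nonproliferating: 35,000 cells in half-area wells seeded 4 d ahead, fresh media next day and media changed 1 d before dosing. 2-fold dilutions 20000 to 0.15 nmol/L, 6 d at 37°C, 5% CO2. CellTiter-Glo 30 min, background-subtracted, % of DMSO control.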

KG-1 = assay: Antiproliferative activity against human KG-1 cells assessed as inhibition of cell viability measured for 6 to 7 days by cell titer glo assay; type: functional, cell-based; outline: as §1
[4] = Antiproliferative activity against human HS-Sultan cells assessed as inhibition of cell viability measured for 6 to 7 days by cell titer glo assay; type: functional, cell-based; outline: as §1
NCI-H630 = assay: Antiproliferative activity against human NCI-H630 cells assessed as inhibition of cell viability measured for 6 to 7 days by cell titer glo assay; type: functional, cell-based
Outline: (§3)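 Cells seeded in recommended growth medium, held overnight at 37°C in 5% CO2, then exposed to serial dilutions of inhibitor for 6–7 d. A time-zero plate was read with CellTiter-Glo at dosing. Luminescent viability read at the end. No-cell wells subtracted as background, data expressed as percent of DMSO control.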

HD-MY-Z = assay: Antiproliferative activity against human HD-MY-Z cells assessed as inhibition of cell viability measured for 6 to 7 days by cell titer glo assay; type: functional, cell-based; outline: as §2
Jurkat = assay: Antiproliferative activity against human Jurkat cells assessed as inhibition of cell viability measured for 6 to 7 days by cell titer glo assay; type: functional, cell-based; outline: as §1
[5] = Toxicity in SCID nude mouse xenografted with human HL-60 cells assessed as drug tolerance at 100 mg/kg, ip administered once daily for 5 consecutive days with 2 days off scheduled for 2 cycles measured upto 60 days; settings: in vivo, 1440 h
[6] = Antiproliferative activity against human Kasumi-2 cells assessed as inhibition of cell viability measured for 6 to 7 days by cell titer glo assay; type: functional, cell-based; outline: as §1
[7] = Antiproliferative activity against human SKO-007 cells assessed as inhibition of cell viability measured for 6 to 7 days by cell titer glo assay; type: functional, cell-based; outline: as §3
OCI-AML2 = assay: Antiproliferative activity against human OCI-AML2 cells assessed as inhibition of cell viability measured for 6 to 7 days by cell titer glo assay; type: functional, cell-based; outline: as §3
DOHH-2 = assay: Antiproliferative activity against human DOHH-2 cells assessed as inhibition of cell viability measured for 6 to 7 days by cell titer glo assay; type: functional, cell-based; outline: as §2
[8] = Antiproliferative activity against human TO 175.T cells assessed as inhibition of cell viability measured for 6 to 7 days by cell titer glo assay; type: functional, cell-based; outline: as §3
HL-60 = assay: Antitumor activity in human HL-60 cells xenografted in SCID mouse assessed as reduction in tumor growth at 100 mg/kg, ip administered once daily for 5 consecutive days with 2 days off scheduled for 2 cycles measured upto 60 days; type: functional, organism-based; settings: time 60.0 day
HN5 = assay: Antiproliferative activity against human HN5 cells assessed as inhibition of cell viability measured for 6 to 7 days by cell titer glo assay; type: functional, cell-based; outline: as §1
[9] = Toxicity in SCID nude mouse xenografted with human MCF7 cells assessed as drug tolerance at 50 to 100 mg/kg, ip administered once daily for 5 consecutive days with 2 days off scheduled for 3 cycles measured upto 60 days; type: organism-based; settings: in vivo, 1440 h, dose 50-100 mg/kg, time < 60 day
SK-MEL-2 = assay: Antiproliferative activity against human SK-MEL-2 cells assessed as inhibition of cell viability measured for 6 to 7 days by cell titer glo assay; type: functional, cell-based; outline: as §3
[10] = Antiproliferative activity against human BC1 cell line assessed as inhibition of cell viability measured for 6 to 7 days by cell titer glo assay; type: functional, cell-based; outline: as §2
NU-DUL-1 = assay: Antiproliferative activity against human NU-DUL-1 cells assessed as inhibition of cell viability measured for 6 to 7 days by cell titer glo assay; type: functional, cell-based; outline: as §3
BXPC-3 = assay: Antiproliferative activity against human BXPC-3 cells assessed as inhibition of cell viability measured for 6 to 7 days by cell titer glo assay; type: functional, cell-based; outline: as §2
J-RT3-T3-5 = assay: Antiproliferative activity against human J-RT3-T3-5 cells assessed as inhibition of cell viability measured for 6 to 7 days by cell titer glo assay; type: functional, cell-based; outline: as §1
KU812 cell line = assay: Antiproliferative activity against human KU812 cell line assessed as inhibition of cell viability measured for 6 to 7 days by cell titer glo assay; type: functional, cell-based; outline: as §1
A549 [11] = assay: Induction of mitotic alteration in human A549 cells formation of unorganized chromosomes at 12 to 330 nmol/L incubated for 24 hrs by immunofluorescent microscopy based analysis; type: functional, cell-based; settings: dose lower […], dose upper 330.0 nmol/L
[12] = Antiproliferative activity against human EM-3 cells assessed as inhibition of cell viability measured for 6 to 7 days by cell titer glo assay; type: functional, cell-based; outline: as §2
A549 [13] = assay: Induction of mitotic alteration in human A549 cells formation of malformed bipolar at 12 to 330 nmol/L incubated for 24 hrs by immunofluorescent microscopy based analysis; type: functional, cell-based; settings: dose lower […], dose upper 330.0 nmol/L
MC-CAR = assay: Antiproliferative activity against human MC-CAR cells assessed as inhibition of cell viability measured for 6 to 7 days by cell titer glo assay; type: functional, cell-based; outline: as §1

## CCn1cc(-c2ccnc3[nH]c(-c4cccc(CN(C)C)c4)cc23)c(-c2ccc(NC(=O)N(C)C)cc2)n1 [GSK-1070916]
MCF7
  Activity: inactive
HH
  EC50: 18 nM
DG-75
  EC50: 18 nM
K562
  EC50: 13 nM
[1]
  Activity: < 15%
[2]
  Activity: Non-Toxic
HT-29
  EC50: 10 nM
[3]
  EC50 at 6 days: 3900 nM
KG-1
  EC50: 32 nM
[4]
  EC50: 14 nM
NCI-H630
  EC50: 127 nM
HD-MY-Z
  EC50: 4 nM
Jurkat
  EC50: 3 nM
[5]
  Activity: Toxic
[6]
  EC50: 6 nM
[7]
  EC50: 352 nM
OCI-AML2
  EC50: 4 nM
DOHH-2
  EC50: 14 nM
[8]
  EC50: 54 nM
HL-60
  Activity: Active
HN5
  EC50: 10 nM
[9]
  Activity: Toxic
SK-MEL-2
  EC50: 2 nM
[10]
  EC50: 18 nM
NU-DUL-1
  EC50: 4 nM
BXPC-3
  EC50: 3 nM
J-RT3-T3-5
  EC50: 9 nM
KU812 cell line
  EC50: 8 nM
A549 [11]
  Activity: Active
[12]
  EC50: 4 nM
A549 [13]
  Activity: Active
MC-CAR
  EC50: 9 nM

Source: ChEMBL document CHEMBL5705886, “GSK1070916, a potent Aurora B/C kinase inhibitor with broad antitumor activity in tissue culture cells and human tumor xenograft models” (Mol Cancer Ther, 2009)
